Laboratory results reported in ChEMBL document CHEMBL4837193 (Eur J Med Chem, 2021).
Activity calls are given as the source filed them. The calls are words filed in the database; no cut-off is given here.

What was measured:
HeLa [1] = experiment: Antiproliferative activity against human HeLa cells assessed as cell growth inhibition after 48 hrs by MTT assay; format: functional, cell-based
Summary of the method: (§1)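 Cells grown at 37 °C with CO2 in RPMI-1640 or DMEM plus 10% FBS. Seeded at 2 × 10³ per well, attached 24 h, then medium changed. Compound exposure 48 h at 37 °C, DMSO 0.1% as vehicle. MTT added and incubated a further 4 h. Crystals dissolved, absorbance read at 570 nm. IC50 from curve fitting, mean ± SD of three independent experiments.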

HepG2 = experiment: Antiproliferative activity against human HepG2 cells assessed as cell growth inhibition after 48 hrs by MTT assay; format: functional, cell-based; conditions: HepG2, 48 h; summary of the method: as §1
A549 = experiment: Antiproliferative activity against human A549 cells assessed as cell growth inhibition after 48 hrs by MTT assay; format: functional, cell-based; conditions: A549, 48 h; summary of the method: as §1
HT-29 = experiment: Antiproliferative activity against human HT29 cells assessed as cell growth inhibition after 48 hrs by MTT assay; format: functional, cell-based; conditions: HT-29, 48 h
HCT-116 = experiment: Antiproliferative activity against human HCT-116 cells assessed as cell growth inhibition after 48 hrs by MTT assay; format: functional, cell-based; conditions: HCT-116, 48 h; summary of the method: as §1
HEK293 = experiment: Antiproliferative activity against human HEK293 cells assessed as cell growth inhibition after 48 hrs by MTT assay; format: cell-based; conditions: HEK293, 48 h; summary of the method: as §1
T47D = experiment: Antiproliferative activity against human T47D cells assessed as cell growth inhibition after 48 hrs by MTT assay; format: functional, cell-based
Tubulin (Homo sapiens) [2] = target: T1, Tubulin (Homo sapiens) (UniProt P68371+Q9H4B7+P0DPH7+P68366+Q13509+Q71U36+P04350+Q3ZCM7+P07437+P68363+Q9BQE3+Q6PEY2+Q13885+Q9BVA1+Q9BUF5); experiment: Inhibition of tubulin polymerization (unknown origin) at 10 uM measured after 30 mins every 1 min for 20 mins by spectrophotometric method; format: protein-complex assay
Summary of the method: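 Tubulin at 2 mg/mL in PEM buffer (100 mM PIPES pH 6.9, 1 mM MgCl2, 1 mM EGTA, 5% glycerol) preincubated on ice with compound or DMSO, then GTP added. After 0.5 h, A340 read every 1 min for 20 min at 37 °C. Plateau values used. Single-point inhibition at 10 µM; IC50 is the concentration halving polymerization at 20 min, mean ± SD of three experiments.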

HeLa [3] = experiment: Induction of apoptosis in human HeLa cells assessed as late apoptotic cells at 30 nM after 24 hrs by AnnexinV/PI-staining based flow cytometry (reference value: 0.884 %)
Tubulin = experiment: Inhibition of tubulin polymerization (unknown origin) measured afer 30 mins every 1 min for 20 mins by spectrophotometric method; format: protein-complex assay, Homo sapiens
Summary of the method: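 Tubulin at 2 mg/mL in PEM buffer (100 mM PIPES pH 6.9, 1 mM MgCl2, 1 mM EGTA, 5% glycerol) preincubated on ice with compound or DMSO, then GTP added. After 0.5 h, A340 read every 1 min for 20 min at 37 °C. Plateau values used.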

HeLa [4] = experiment: Cell cycle arrest in human HeLa cells assessed as increase in cells accumulation at G2/M phase at 30 nM measured after 24 hrs by propidium iodide staining based flow cytometric analysis (reference value: 12.49 %); format: functional
HeLa [5] = experiment: Induction of apoptosis in human HeLa cells assessed as necrotic cells at 30 nM after 24 hrs by AnnexinV/PI-staining based flow cytometry (reference value: 0.093 %)
Tubulin (Homo sapiens) [6] = target: T1, Tubulin (Homo sapiens); experiment: Inhibition of […]colchicine binding to tubulin (unknown origin) at 4 uM incubated for 45 mins by fluorescence assay relative to control; format: protein-complex assay
Summary of the method: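 Tubulin (4 µM) preincubated 45 min at 37 °C with test agent (20–80 µM), then colchicine (4 µM) added. After a further 45 min at 37 °C, fluorescence read at excitation 340 nm and emission 435 nm, with buffer blank subtracted.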

HeLa [7] = experiment: Cell cycle arrest in human HeLa cells assessed as increase in cells accumulation at G0/G1 phase at 120 nM measured after 24 hrs by propidium iodide staining based flow cytometric analysis (reference value: 67.22 %); format: functional
HeLa [8] = experiment: Induction of apoptosis in human HeLa cells assessed as early apoptotic cells at 30 nM after 24 hrs by AnnexinV/PI-staining based flow cytometry (reference value: 2.87%)
HeLa [9] = experiment: Induction of apoptosis in human HeLa cells assessed as necrotic cells at 120 nM after 24 hrs by AnnexinV/PI-staining based flow cytometry (reference value: 0.093 %)
HeLa [10] = experiment: Induction of apoptosis in human HeLa cells assessed as early apoptotic cells at 120 nM after 24 hrs by AnnexinV/PI-staining based flow cytometry (reference value: 2.87%)
HeLa [11] = experiment: Induction of apoptosis in human HeLa cells assessed as increase in cleaved PARP level incubated for 24 hrs by Western blot analysis; format: functional, cell-based
Summary of the method: (§2)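 HeLa cells treated as for cell-cycle analysis (30, 60, 120 nM, 24 h), then lysed and protein quantified. Lysates boiled 5 min, run on SDS-PAGE and transferred to PVDF. Membranes blocked in 5% skim milk 1 h at RT, primary antibodies overnight at 4 °C, β-actin/GAPDH as loading controls. Secondary antibody 1:4000 for 2 h at RT. Mean ± SD of three independent experiments.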

HeLa [12] = experiment: Induction of apoptosis in human HeLa cells assessed as late apoptotic cells at 60 nM after 24 hrs by AnnexinV/PI-staining based flow cytometry (reference value: 0.884 %)
HeLa [13] = experiment: Cell cycle arrest in human HeLa cells assessed as increase in cells accumulation at S phase at 120 nM measured after 24 hrs by propidium iodide staining based flow cytometric analysis (reference value: 20.29 %); format: functional
HeLa [14] = experiment: Induction of apoptosis in human HeLa cells assessed as early apoptotic cells at 60 nM after 24 hrs by AnnexinV/PI-staining based flow cytometry (reference value: 2.87%)
HeLa [15] = experiment: Induction of apoptosis in human HeLa cells assessed as necrotic cells at 60 nM after 24 hrs by AnnexinV/PI-staining based flow cytometry (reference value: 0.093 %)
HeLa [16] = experiment: Cell cycle arrest in human HeLa cells assessed as increase in cells accumulation at S phase at 60 nM measured after 24 hrs by propidium iodide staining based flow cytometric analysis (reference value: 20.29 %); format: functional
HeLa [17] = experiment: Cell cycle arrest in human HeLa cells assessed as increase in cells accumulation at G2/M phase at 60 nM measured after 24 hrs by propidium iodide staining based flow cytometric analysis (reference value: 12.49 %); format: functional
HeLa [18] = experiment: Induction of apoptosis in human HeLa cells assessed as late apoptotic cells at 120 nM after 24 hrs by AnnexinV/PI-staining based flow cytometry (reference value: 0.884 %)
HeLa [19] = experiment: Cell cycle arrest in human HeLa cells assessed as increase in cells accumulation at G2/M phase at 120 nM measured after 24 hrs by propidium iodide staining based flow cytometric analysis (reference value: 12.49 %); format: functional
HeLa [20] = experiment: Cell cycle arrest in human HeLa cells assessed as increase in cells accumulation at G0/G1 phase at 30 nM measured after 24 hrs by propidium iodide staining based flow cytometric analysis (reference value: 67.22 %); format: functional
HeLa [21] = experiment: Cell cycle arrest in human HeLa cells assessed as increase in cells accumulation at S phase at 30 nM measured after 24 hrs by propidium iodide staining based flow cytometric analysis (reference value: 20.29 %); format: functional
HeLa [22] = experiment: Induction of cell cycle arrest in human Hela cells assessed as decrease in cdc2 expression measured after 24 hrs by Western blot analysis relative to control; format: functional, cell-based; conditions: dose 30-120 nM; summary of the method: as §2
HeLa [23] = experiment: Induction of cell cycle arrest in human Hela cells assessed as increase in cyclin B1 expression measured after 24 hrs by Western blot analysis relative to control; format: functional, cell-based; conditions: dose 30-120 nM; summary of the method: as §2
HeLa [24] = experiment: Cell cycle arrest in human HeLa cells assessed as increase in cells accumulation at G0/G1 phase at 60 nM measured after 24 hrs by propidium iodide staining based flow cytometric analysis (reference value: 49.85 %); format: functional
HeLa [25] = experiment: Induction of apoptosis in human HeLa cells assessed as effect on Bax level incubated for 24 hrs by Western blot analysis; format: functional, cell-based; summary of the method: as §2

For `COc1cc(-c2nc3nccc(-c4ccccc4C)n3n2)cc(OC)c1OC`, the IC50 (HeLa [1]) was > 30 µM.
`COc1ccc(-c2nc3nccc(-c4cc(OC)c(OC)c(OC)c4)n3n2)cc1NC(C)=O` was tested, and the IC50 (HepG2) was > 100 µM, the IC50 (A549) was 34.6 µM and the IC50 (HT-29) was 1.66 µM. For the same compound, the IC50 (HCT-116) was 22.4 µM, the IC50 (HEK293) was 82.1 µM and the IC50 (T47D) was 5.67 µM. The inhibition (Tubulin (Homo sapiens) [2]) was 16% and the IC50 (HeLa [1]) was 0.28 µM.
With `COc1ccc(-c2ccnc3nc(-c4cc(OC)c(OC)c(OC)c4)nn23)cc1[N+](=O)[O-]` the IC50 (HeLa [1]) was > 30 µM.
For `COC(=O)c1ccc(-c2ccnc3nc(-c4cc(OC)c(OC)c(OC)c4)nn23)cc1`, the IC50 (HeLa [1]) was > 30 µM.
For `COc1ccc(-c2nc3nccc(-c4cc(OC)c(OC)c(OC)c4)n3n2)cc1`, the IC50 (HeLa [1]) was 0.9 µM.
`COc1cc(-c2nc3nccc(-c4cccnc4)n3n2)cc(OC)c1OC` was tested, and the IC50 (HeLa [1]) was > 30 µM.
With `COc1cc(-c2nc3nccc(-c4ccco4)n3n2)cc(OC)c1OC` the IC50 (HeLa [1]) was > 30 µM.
For `COc1cc(-c2nc3nccc(-c4ccc(NC(C)=O)cc4)n3n2)cc(OC)c1OC`, the IC50 (HeLa [1]) was 22.2 µM.
With `COc1cc(-c2nc3nccc(-c4ccc(N)cc4)n3n2)cc(OC)c1OC` the IC50 (HeLa [1]) was 29.9 µM.
`COc1ccc(-c2nc3nccc(-c4cc(OC)c(OC)c(OC)c4)n3n2)cc1O` gave an IC50 (HepG2) of 14.7 µM, an Activity (HeLa [3]) of 5.61% and an IC50 (Tubulin) of 1.3 µM. For the same compound, the Activity (HeLa [4]) was 16.18%, the IC50 (A549) was 6.05 µM and the Activity (HeLa [5]) was 0.329%. The IC50 (HT-29) was 0.24 µM, the inhibition (Tubulin (Homo sapiens) [6]) was “Dose-Dependent Effect” and the Activity (HeLa [7]) was 29.01%. The Activity (HeLa [8]) was 8.5%, the Activity (HeLa [9]) was 2.37% and the IC50 (HCT-116) was 18.4 µM. The Activity (HeLa [10]) was 14.3%, the IC50 (HEK293) was > 100 µM and the Activity (HeLa [11]) was “Active”. For the same compound, the Activity (HeLa [12]) was 8.85%, the Activity (HeLa [13]) was 24.67% and the Activity (HeLa [14]) was 10.5%. For the same compound, the Activity (HeLa [15]) was 1.07%, the Activity (HeLa [16]) was 27.84% and the Activity (HeLa [17]) was 22.81%. The IC50 (T47D) was 3.49 µM, the Activity (HeLa [18]) was 19.3% and the Activity (HeLa [19]) was 46.82%. The Activity (HeLa [20]) was 66.03%, the Activity (HeLa [21]) was 17.79% and the Activity (HeLa [22]) was “Active”. For the same compound, the Activity (HeLa [23]) was “Dose-Dependent Effect”, the inhibition (Tubulin (Homo sapiens) [2]) was 94% and the Activity (HeLa [24]) was 49.85%. The IC50 (HeLa [1]) was 0.06 µM and the Activity (HeLa [25]) was “inactive”.
With `COc1cc(-c2nc3nccc(-c4ccc([N+](=O)[O-])cc4)n3n2)cc(OC)c1OC` the IC50 (HeLa [1]) was > 30 µM.
For `COc1cc(-c2ccnc3nc(-c4ccc(C)cc4)nn23)cc(OC)c1OC`, the IC50 (HeLa [1]) was > 30 µM.
In the case of `COc1cc(-c2ccnc3nc(-c4ccc(Cl)c(Cl)c4)nn23)cc(OC)c1OC`, the IC50 (HeLa [1]) is reported as > 30 µM.
For `COc1cc(-c2nc3nccc(-c4cc(Cl)c(NC(C)=O)c(Cl)c4)n3n2)cc(OC)c1OC`, the IC50 (HeLa [1]) was > 30 µM.
